Experiments:
[1] = target: Human immunodeficiency virus 1; experiment: Anti-HIV-1 activity in MT-4 cells
[2] = (§1) Selectivity Index (CC50:EC50 Ratio)
How it was run: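 Ratio of CC50 (MTT viability of mock-infected MT-4 cells) to EC50 (MTT protection of MT-4 cells from HIV-1 IIIB cytopathicity, 100 CCID50, 4 days at 37 °C).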

MT4 [3] = experiment: Dose required to reduce the viability of mock-infected cells by 50%; format: functional; details: Homo sapiens
How it was run: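 Mock-infected MT-4 cells were run in parallel with the antiviral assay: 1 × 10^4 cells/well, serial compound dilutions, 4 days at 37 °C. Viability was read by MTT. CC50 is the dose that reduces viability by 50%; mean of at least two experiments.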

[4] = test system: Human immunodeficiency virus 1; experiment: Dose required to achieve 50% protection of MT-4 cells from HIV-1 induced cytopathogenicity; format: functional, organism-based; details: Human immunodeficiency virus 1, MT4
How it was run: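 MT-4 cells (1 × 10^4/well) in RPMI 1640 with 10% FCS were infected with 100 CCID50 of HIV-1 IIIB, with or without serial dilutions of compound (DMSO stock diluted in medium). After 4 days at 37 °C, viable cells were counted by MTT. EC50 is the dose giving 50% protection from virus-induced cytopathicity; mean of at least two experiments.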

MT4 [5] = experiment: as §1; format: functional
[6] = target: Human immunodeficiency virus type 1 reverse transcriptase (Human immunodeficiency virus 1, UniProt Q72547); experiment: Dose required to inhibit the HIV-1 Reverse transcriptase activity by 50%
How it was run: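 Highly purified recombinant wild-type HIV-1 RT, RNA-dependent polymerase activity. Buffer: 50 mM Tris-HCl pH 7.8, 80 mM KCl, 6 mM MgCl2, 1 mM DTT, 0.1 mg/mL BSA. Template/primer: poly(rC)/oligo(dG)12-18 at 0.5 OD260 unit/mL. Substrate: [3H]dGTP (1 Ci/mmol). Incubated 30 min at 37 °C; acid-insoluble radioactivity read on glass fibre filters.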

Structure (SMILES)	EC50 [1] [µM]	Selectivity index [2]	CC50 (MT4 [3]) [µM]	EC50 [4] [nM]	Selectivity index (MT4 [5])	IC50 [6] [nM]
Cc1ccc(C(OCCn2c([N+](=O)[O-])cnc2C)c2ccccc2)cc1 (configuration not stated)	1.41	–	–	–	–	–
Cc1ncc([N+](=O)[O-])n1CCOC(c1ccccc1)c1ccc([N+](=O)[O-])cc1 (configuration not stated)	–	22	111	5000	–	–
CC(=O)Nc1ccc(C(OCCn2c([N+](=O)[O-])cnc2C)c2ccccc2)cc1 (configuration not stated)	–	–	> 200	> 200000	–	–
Cc1ncc([N+](=O)[O-])n1CCOC(c1ccccc1)c1ccc(F)cc1 (configuration not stated)	0.891	–	–	–	–	–
Cc1cccc(C(OCCn2c([N+](=O)[O-])cnc2C)c2ccccc2)c1 (configuration not stated)	–	–	> 200	100	>2000	300
Cc1ncc([N+](=O)[O-])n1CCOC(c1ccccc1)c1ccccc1Cl (configuration not stated)	–	–	52	600	85	600
Cc1ncc([N+](=O)[O-])n1CCOC(c1ccccc1)c1cc(F)cc(F)c1 (configuration not stated)	–	–	> 200	1000	>200	–
Cc1ncc([N+](=O)[O-])n1CCOC(c1ccccc1)c1ccc(C(C)(C)C)cc1 (configuration not stated)	3.98	–	–	–	–	–
Cc1cc(C)cc(C(OCCn2c([N+](=O)[O-])cnc2C)c2ccccc2)c1 (configuration not stated)	–	–	200	400	>500	–
Cc1ncc([N+](=O)[O-])n1CCOC(c1ccccc1)c1ccccc1	–	–	> 200	200	>1000	–
Cc1ncc([N+](=O)[O-])n1CCOC(c1ccccc1)c1ccc2ccccc2c1 (configuration not stated)	–	–	> 200	106000	>1.8	–
Cc1ncc([N+](=O)[O-])n1CCOC(c1ccccc1)c1ccccc1F (configuration not stated)	–	–	63	200	315	400
COc1ccc(C(OCCn2c([N+](=O)[O-])cnc2C)c2ccccc2)cc1 (configuration not stated)	–	–	> 200	86000	>2	–
Cc1ncc([N+](=O)[O-])n1CCOC(c1ccccc1)c1cccc(-n2cccc2)c1 (configuration not stated)	–	–	> 200	14000	>14	–
Cc1ccccc1C(OCCn1c([N+](=O)[O-])cnc1C)c1ccccc1 (configuration not stated)	–	–	76	200	380	200
Cc1ncc([N+](=O)[O-])n1CCOC(c1ccccc1)c1ccc(Cl)c(Cl)c1 (configuration not stated)	–	–	200	97000	>2	–
CC(C)Nc1cccnc1N1CCN(C(=O)c2cc3cc(NS(C)(=O)=O)ccc3[nH]2)CC1 [DELAVIRDINE]	–	–	> 30	10	–	–
Cc1ncc([N+](=O)[O-])n1CCOC(c1ccccc1)c1cccc(Cl)c1 (configuration not stated)	–	–	> 200	200	>1000	500
Cc1ncc([N+](=O)[O-])n1CCOC(c1ccccc1)c1cccc([N+](=O)[O-])c1 (configuration not stated)	–	154	92.5	600	–	300
Cc1ncc([N+](=O)[O-])n1CCOC(c1ccccc1)c1ccc(Cl)cc1 (configuration not stated)	12	–	–	–	–	–
Cc1ncc([N+](=O)[O-])n1CCOC(c1ccccc1)c1cc(Cl)cc(Cl)c1 (configuration not stated)	–	–	> 200	45000	>4	–
Cc1ncc([N+](=O)[O-])n1CCCOC(c1ccccc1)c1ccccc1	–	–	96.5	35000	3	–
Cc1ncc([N+](=O)[O-])n1CCOC(c1ccccc1)c1cccc(F)c1 (configuration not stated)	–	–	> 200	100	>2000	500
Cc1ncc([N+](=O)[O-])n1CCOC(c1ccccc1)c1ccc(-c2ccccc2)cc1 (configuration not stated)	17	–	–	–	–	–

From ChEMBL document CHEMBL1135911, “Synthesis, biological evaluation, and binding mode of novel 1-[2-(diarylmethoxy)ethyl]-2-methyl-5-nitroimidazoles targeted at the HIV-1 reverse transcriptase” (J Med Chem, 2002)
